Test results as given in ChEMBL document CHEMBL1144004, “Synthesis of (nor)tropeine (di)esters and allosteric modulation of glycine receptor binding” (Bioorg Med Chem, 2008).

organism: Rattus norvegicus; experiment: Displacement of [3H]strychnine from Wistar rat glycine receptor in spinal cord membrane; type: cell membranes
Method in brief: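 Male Wistar rat spinal cord crude synaptic membranes, washed in 50 mM Tris-HCl pH 7.4 and pre-spun in buffer with 200 mM KSCN. Binding in 50 mM Tris-HCl plus 200 mM KSCN with 3 nM [3H]strychnine, 0 °C for 35 min. Duplicate aliquots were vacuum-filtered on GF/B filters and counted by scintillation. Nonspecific binding was taken with 2 mM glycine. Displacement curves were fitted (Eq. 2) for K_A and α; 3–6 experiments.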

Row | SMILES | K
1 | CN1[C@@H]2CC[C@H]1C[C@H](OC(=O)c1cccnc1)C2 | 2.2 µM
2 | CN1[C@@H]2CC[C@H]1C[C@H](OC(=O)c1cccc(C(=O)O[C@H]3C[C@H]4CC[C@@H](C3)N4C)c1)C2 | 0.197 µM
3 | O=C(O[C@H]1C[C@H]2CC[C@@H](C1)N2)C1c2ccccc2Oc2ccccc21 | 3.1 µM
4 | CN1[C@@H]2CC[C@H]1C[C@@H](OC(=O)/C=C/C(=O)O[C@H]1C[C@H]3CC[C@@H](C1)N3C)C2 | 7.5 µM
5 | CN1[C@@H]2CCC[C@H]1C[C@H](OC(=O)/C=C/C(=O)O[C@@H]1C[C@H]3CCC[C@@H](C1)N3C)C2 | 20.8 µM
6 | O=C(O[C@@H]1C[C@H]2CC[C@@H](C1)N2)c1cccnc1 | 0.082 µM
7 | O=C(OC1CC2CCC(C1)N2)c1c[nH]c2ccccc12 (stereo not drawn) [NORTROPISETRON] | 0.017 µM
8 | CN1[C@@H]2CC[C@H]1C[C@H](OC(=O)c1ccc(C(=O)O[C@H]3C[C@H]4CC[C@@H](C3)N4C)cc1)C2 | 24.6 µM
9 | O=C(O[C@@H]1C[C@@H]2N[C@H](C1)[C@@H]1O[C@@H]12)[C@H](CO)c1ccccc1 | 8 µM
10 | CN1[C@@H]2CC[C@H]1C[C@H](OC(=O)c1ccc(Cl)nc1)C2 | 5.7 µM
11 | CCN1[C@@H]2CC[C@H]1C[C@@H](OC(=O)CCC(=O)O[C@H]1C[C@H]3CC[C@@H](C1)N3CC)C2 | > 100 µM

biological target: not listed separately; experiment: (§1) Displacement of [3H]strychnine from Wistar rat glycine receptor in spinal cord membrane in presence of 10 uM glycine; type: cell membranes
Method in brief: (§2)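 Rat spinal cord synaptic membrane [3H]strychnine (3 nM) binding in 50 mM Tris-HCl/200 mM KSCN, 0 °C, 35 min, with 10 μM glycine present during test-ligand displacement. Filtration on GF/B, scintillation counting. Nonspecific binding was defined by 2 mM glycine. IC50 and slope come from concentration-displacement curves; three experiments.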

Row | SMILES | IC50
12 | O=C(OC1CC2CCC(C1)N2)c1c[nH]c2ccccc12 (stereo not drawn) [NORTROPISETRON] | 9.3 nM

organism: Rattus norvegicus; experiment: as §1; type: cell membranes; method in brief: as §2

Row | SMILES | Activity
13 | O=C(OC1CC2CCC(C1)N2)c1c[nH]c2ccccc12 (stereo not drawn) [NORTROPISETRON] | 60%
